Screens from PubChem.
TDP2 inh = blocks human TDP2 phosphodiesterase activity | O95551 | recombinant TDP2, T5PNP hydrolysis, p-nitrophenol absorbance 415 nm | inhibition, % at 12.8 µM | actives 0.34% (n = 370,000) | AID 720702;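 active = inhibition above the mean of all tested compounds plus 3 SD, set per campaign, cut at about 25% in these data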
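Evaluation: % inhibition relative to enzyme-containing and enzyme-free wells. Material: recombinant human TDP2. Benchmarks: enzyme-free and DMSO wells. Timing: enzyme reaction with compound for 2 h at 37 °C. Compound dosing: 12.8 µM only. Measured by: p-Nitrophenol epi absorbance. Reagent: T5PNP substrate at 5 mM, a TopII-DNA adduct mimic. Replication: single well per compound.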
PP1 counter = blocks human PP1-alpha phosphatase, a PP5 counter-screen; purified PP1alpha, OMFP fluorescence; inhibition, % at 6.7 µM; actives 0.9% (n = 320,000); AID 2235;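 active = inhibition above the mean inhibition of all tested compounds plus 3 SD, computed separately for each screening campaign, cut at about 15% in these data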
Apaf1 inhib = blocks human Apaf-1 apoptosome activity; O14727; actives 0.71% (n = 330,000); reconstituted apoptosome caspase-3 activity, DEVD-Rh110 fluorescence; inhibition, % at 20 µM; AID 489030; active = inhibition of at least 40% at 20 µM
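detection = Rh110 fluorescence intensity | test system = biochemical Apaf-1 apoptosome reconstitution | also added = cytochrome c and DEVD-Rh110 substrate | schedule = 30 min plus 50 min, RT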
PP5 primary = blocks human protein phosphatase 5 activity; AID 1987; actives 0.18% (n = 320,000); P53041; purified PP5c, OMFP substrate fluorescence; inhibition, % at 6.7 µM;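 active = inhibition above the campaign's mean inhibition across all tested compounds plus 3 SD, cut at about 9.5% in these data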
Target sequence (P53041 whole entry, looked up): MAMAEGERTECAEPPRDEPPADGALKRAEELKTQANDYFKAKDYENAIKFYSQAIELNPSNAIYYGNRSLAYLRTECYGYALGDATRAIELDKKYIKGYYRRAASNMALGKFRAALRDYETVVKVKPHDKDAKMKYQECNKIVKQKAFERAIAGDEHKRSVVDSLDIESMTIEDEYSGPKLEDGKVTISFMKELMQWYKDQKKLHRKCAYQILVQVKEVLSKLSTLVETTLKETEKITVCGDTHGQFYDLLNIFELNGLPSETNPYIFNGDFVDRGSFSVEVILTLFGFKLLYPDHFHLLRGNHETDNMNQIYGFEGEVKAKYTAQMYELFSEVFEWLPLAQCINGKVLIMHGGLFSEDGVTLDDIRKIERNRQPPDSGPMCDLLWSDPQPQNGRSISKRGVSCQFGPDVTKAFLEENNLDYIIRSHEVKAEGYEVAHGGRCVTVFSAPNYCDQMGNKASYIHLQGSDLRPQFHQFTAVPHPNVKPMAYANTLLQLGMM
GSTO1 counter = blocks human GSTO1 in RBBP9 counter-screen | P78417 | recombinant GSTO1, activity-based probe fluorescence polarization | inhibition, % at 5.96 µM | actives 1.1% (n = 300,000) | AID 1974;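 active = inhibition above the campaign mean inhibition plus 3 SD, cut at about 35% in these data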
PP1 confirm = human PP1 phosphatase inhibition, confirmation; shares compounds with PP1 counter; purified PP1alpha, OMFP substrate fluorescence; inhibition, % at 6.7 µM; actives 52% (n = 1,900); AID 2358;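 active = mean PP1 inhibition above a set limit taken from the earlier primary screen, cut at about 15% in these data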
PP5 counter = inhibits human PP5 phosphatase in PP1 counter-screen; AID 2360; purified PP5c, OMFP fluorescence; inhibition, % at 6.7 µM; actives 4% (n = 1,900); shares compounds with PP1 counter;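 active = mean PP5 inhibition over triplicate wells above about 9.5% taken from the earlier PP1 screen, limit read from the data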
A number is an active result. Most compounds without a hit are left out; they make up all but 2.1% or so of the library.

For COc1ccc(C2CC(c3ccc(Br)cc3)=NN2C(=O)CSC2=NCCS2)cc1 (centres undefined) the results were TDP2 inh inactive, PP1 counter 19.7, Apaf1 inhib inactive, PP5 primary inactive, GSTO1 counter inactive, PP1 confirm inactive and PP5 counter inactive.
Screening Cc1cc(-c2csc(N)n2)c(C)n1C returned TDP2 inh inactive, PP1 counter inactive, Apaf1 inhib inactive, PP5 primary inactive and GSTO1 counter inactive.
Screening CC(C)[C@@H]1C(=O)N[C@H](Cc2cn(S(=O)(=O)c3ccccc3)c3ccccc23)C(=O)N1C returned TDP2 inh inactive.
Screening CCn1c(CSc2nc3ccccc3s2)nnc1SCC(=O)c1ccc(O)c(O)c1 returned TDP2 inh inactive, PP1 counter inactive, Apaf1 inhib inactive, PP5 primary inactive and GSTO1 counter inactive.
Screening Cc1ccccc1Oc1nc(-c2ccccn2)nc2ccccc12 returned TDP2 inh inactive, PP1 counter 19.9, Apaf1 inhib inactive, PP5 primary inactive, GSTO1 counter inactive, PP1 confirm 16.2 and PP5 counter inactive.
`CCC(=O)Nc1ccc2c(c1)nc(CCN1CCC(C)CC1)n2C` gave TDP2 inh inactive, PP1 counter inactive, Apaf1 inhib inactive, PP5 primary inactive and GSTO1 counter inactive.
`Cc1ccccc1-c1ccc2c(c1)[C@@H]1C[C@H](N(C)S(=O)(=O)c3ccc(Cl)cc3)[C@H]([C@H](C)O)CN1CC2` gave TDP2 inh inactive.
Cc1ccc2c(c1)c1nc3ccccc3nc1n2C was read as TDP2 inh inactive, PP1 counter inactive, Apaf1 inhib inactive, PP5 primary inactive and GSTO1 counter inactive.
CCCOc1ccc(-c2nc(CSCC(=O)NC3CC3)c(C)o2)cc1 was read as TDP2 inh inactive.
`COc1cc(/C=C/c2ccc3cccc(O)c3n2)cc(Cl)c1OC` gave TDP2 inh inactive, PP1 counter 18, Apaf1 inhib inactive, PP5 primary inactive, GSTO1 counter inactive, PP1 confirm 26 and PP5 counter inactive.
Screening CC(C)C[C@@H]1COc2cc(Br)ccc2S(=O)(=O)N1Cc1cn(Cc2ccc(C(F)(F)F)cc2)nn1 returned TDP2 inh inactive.
For CCN1CCN(Cc2ccc(NC(=O)c3cc(NC(=O)c4cncc(-c5ccc(C#N)cc5)c4)cc(OC)c3)cc2C(F)(F)F)CC1 the results were TDP2 inh inactive, PP1 counter 51, Apaf1 inhib 54, PP5 primary inactive, GSTO1 counter inactive, PP1 confirm inactive and PP5 counter inactive.
N#Cc1ccc(-c2ccc3c(c2)OCO3)nc1SCC(=O)OCc1ccccc1 was read as TDP2 inh inactive, PP1 counter 18, Apaf1 inhib inactive, PP5 primary inactive, GSTO1 counter inactive, PP1 confirm inactive and PP5 counter inactive.
CCOC(=O)c1ccc(NC(=O)CSc2nnc(CCc3ccc(C)o3)n2-c2ccccc2)cc1 was read as TDP2 inh inactive, PP1 counter 19, Apaf1 inhib inactive, PP5 primary inactive, GSTO1 counter inactive, PP1 confirm inactive and PP5 counter inactive.
`COc1ccc(-c2nnc3sc(COc4ccccc4)nn23)cc1` gave TDP2 inh inactive, PP1 counter inactive, Apaf1 inhib inactive, PP5 primary inactive and GSTO1 counter inactive.
For O=C1C(=O)N(Cc2ccccc2)C(=O)N1CCN1C(=O)c2ccccc2C1=O the results were TDP2 inh inactive, PP1 counter inactive, Apaf1 inhib inactive, PP5 primary inactive and GSTO1 counter inactive.
Screening COc1cccc(/C=N/NC(=O)c2[nH]c(C)c(C(=O)N/N=C/c3cccc(OC)c3O)c2C)c1O returned TDP2 inh inactive, PP1 counter 25, Apaf1 inhib inactive, PP5 primary inactive, GSTO1 counter inactive, PP1 confirm 28 and PP5 counter inactive.
Screening CCC(=O)N1C(C(=O)O)CSC1c1ccc(OC)cc1 (centres undefined) returned TDP2 inh inactive, PP1 counter 30.6, Apaf1 inhib inactive, PP5 primary inactive, GSTO1 counter inactive, PP1 confirm inactive and PP5 counter inactive.
CNC(=O)c1ccc(NC(=O)C2CCN(c3ncnc4sc(C)c(C)c34)CC2)cc1 was read as TDP2 inh inactive, PP1 counter inactive, Apaf1 inhib inactive, PP5 primary inactive and GSTO1 counter inactive.
